{"source": "ChEMBL document CHEMBL1124180", "about": "“Asymmetric synthesis and properties of the enantiomers of the antibacterial agent 7-(3-aminopyrrolidin-1-yl)-1-(2,4-difluorophenyl)-1,4-dihydro-6- fluoro-4-oxo-1,8-naphthyridine-3-carboxylic acid hydrochloride” (J Med Chem, 1988)", "key": {"Fusobacterium nucleatum": {"test_system": "Fusobacterium nucleatum", "assay": "In vitro activity against Fusobacterium nucleatum (ATCC 25586)", "type": "functional", "summary_of_the_method": "(§1)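 MIC determined under anaerobic conditions on Wilkins-Chalgren agar.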"}, "Klebsiella pneumoniae": {"test_system": "Klebsiella pneumoniae", "assay": "In vitro activity against Klebsiella pneumoniae (ATCC 8045).", "type": "functional", "summary_of_the_method": "(§2)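 MIC determined by agar dilution on brain-heart infusion agar under aerobic conditions.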"}, "Micrococcus luteus [1]": {"test_system": "Micrococcus luteus", "assay": "In vitro activity against Micrococcus luteus (ATCC 4698)", "type": "functional", "summary_of_the_method": "as §2"}, "Micrococcus luteus [2]": {"test_system": "Micrococcus luteus", "assay": "In vitro activity against Micrococcus luteus (ATCC 9341)", "type": "functional", "summary_of_the_method": "as §2"}, "Mus musculus [3]": {"test_system": "Mus musculus", "assay": "In vivo activity against Escherichia coli Juhl(100X LD50), when administered po(each compound tested at 3 doses with 10 animals)", "type": "functional", "summary_of_the_method": "(§3)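 Mice were challenged intraperitoneally with the organism. The compound was given orally as a total dose split into equal portions at 1 and 5 h post-infection. Three doses were used, with 10 animals per dose.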"}, "Mus musculus [4]": {"test_system": "Mus musculus", "assay": "In vivo activity against Escherichia coli Juhl(100X LD50), when administered sc(each compound tested at 3 doses with 10 animals)", "type": "functional", "summary_of_the_method": "(§4)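 Mice were challenged intraperitoneally with the organism. The compound was given subcutaneously as a total dose split into equal portions at 1 and 5 h post-infection. Three doses were used, with 10 animals per dose.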"}, "Mus musculus [5]": {"test_system": "Mus musculus", "assay": "In vivo activity against Pseudomonas aeruginosa A5007 (100X LD50), administered po( each compound tested at 3 doses with 10 animals)", "type": "functional", "summary_of_the_method": "as §3"}, "Mus musculus [6]": {"test_system": "Mus musculus", "assay": "In vivo activity against Pseudomonas aeruginosa A5007 (100X LD50), administered sc( each compound tested at 3 doses with 10 animals)", "type": "functional", "summary_of_the_method": "as §4"}, "Mus musculus [7]": {"test_system": "Mus musculus", "assay": "In vivo activity against Staphylococcus aureus NCTC 10649, administered sc ( each compound tested at 3 doses with 10 animals)", "type": "functional", "summary_of_the_method": "as §4"}, "Parvimonas micra": {"test_system": "Parvimonas micra", "assay": "In vitro activity against Peptostreptococcus micros (ATCC 33270)", "type": "functional", "summary_of_the_method": "as §1"}, "[8]": {"test_system": "Peptostreptococcus anaerobius", "assay": "In vitro activity against Peptostreptococcus anaerobius (ATCC 27337)", "type": "functional", "summary_of_the_method": "as §1"}, "[9]": {"test_system": "Peptoniphilus asaccharolyticus", "assay": "In vitro activity against Peptococcus asaccharolyticus (ATCC 14963).", "type": "functional", "summary_of_the_method": "as §1"}, "Finegoldia magna": {"test_system": "Finegoldia magna", "assay": "In vitro activity against Peptococcus magnus (ATCC 29328)", "type": "functional", "summary_of_the_method": "as §1"}, "Providencia stuartii": {"test_system": "Providencia stuartii", "assay": "In vitro activity against Providencia stuartii (CMX 640)", "type": "functional", "summary_of_the_method": "as §2"}, "Cutibacterium acnes": {"test_system": "Cutibacterium acnes", "assay": "In vitro activity against Propionibacterium acnes (132)", "type": "functional", "summary_of_the_method": "as §1"}, "Pseudomonas aeruginosa [10]": {"test_system": "Pseudomonas aeruginosa", "assay": "In vitro activity against Pseudomonas aeruginosa (A5007).", "type": "functional", "summary_of_the_method": "as §2"}, "Pseudomonas aeruginosa [11]": {"test_system": "Pseudomonas aeruginosa", "assay": "In vitro activity against Pseudomonas aeruginosa (BMH10)", "type": "functional", "summary_of_the_method": "as §2"}, "Pseudomonas aeruginosa [12]": {"test_system": "Pseudomonas aeruginosa", "assay": "In vitro activity against Pseudomonas aeruginosa (K799/WT).", "type": "functional", "summary_of_the_method": "as §2"}, "Staphylococcus aureus [13]": {"test_system": "Staphylococcus aureus", "assay": "In vitro activity against Staphylococcus aureus(45)", "type": "functional", "summary_of_the_method": "as §2"}, "Staphylococcus aureus [14]": {"test_system": "Staphylococcus aureus", "assay": "In vitro activity against Staphylococcus aureus (A5177)", "type": "functional", "summary_of_the_method": "as §2"}, "Staphylococcus aureus [15]": {"test_system": "Staphylococcus aureus", "assay": "In vitro activity against Staphylococcus aureus(ATCC 6538P)", "type": "functional", "summary_of_the_method": "as §2"}, "Staphylococcus aureus [16]": {"test_system": "Staphylococcus aureus", "assay": "In vitro activity against Staphylococcus aureus(CMX 503A)", "type": "functional", "summary_of_the_method": "as §2"}, "Staphylococcus aureus [17]": {"test_system": "Staphylococcus aureus", "assay": "In vitro activity against Staphylococcus aureus(CMX 553)", "type": "functional", "summary_of_the_method": "as §2"}, "Staphylococcus aureus [18]": {"test_system": "Staphylococcus aureus", "assay": "In vitro activity against Staphylococcus aureus(CMX 686B)", "type": "functional", "summary_of_the_method": "as §2"}, "[19]": {"test_system": "Staphylococcus epidermidis", "assay": "In vitro activity against Staphylococcus epidermidis (3519)", "type": "functional", "summary_of_the_method": "as §2"}, "Streptococcus agalactiae": {"test_system": "Streptococcus agalactiae", "assay": "In vitro activity against Streptococcus agalactiae (CMX 508).", "type": "functional", "summary_of_the_method": "as §2"}, "Staphylococcus aureus [20]": {"test_system": "Staphylococcus aureus", "assay": "In vitro activity against Staphylococcus aureus(45 RAR2)", "type": "functional", "summary_of_the_method": "as §2"}, "Streptococcus equinus": {"test_system": "Streptococcus equinus", "assay": "In vitro activity against Streptococcus bovis (A5169).", "type": "functional", "summary_of_the_method": "as §2"}, "Streptococcus pyogenes [21]": {"test_system": "Streptococcus pyogenes", "assay": "In vitro activity against Streptococcus pyogenes (2548 INDUC).", "type": "functional", "summary_of_the_method": "as §2"}, "Streptococcus pyogenes [22]": {"test_system": "Streptococcus pyogenes", "assay": "In vitro activity against Streptococcus pyogenes(930 CONST).", "type": "functional", "summary_of_the_method": "as §2"}, "Streptococcus pyogenes [23]": {"test_system": "Streptococcus pyogenes", "assay": "In vitro activity against Streptococcus pyogenes (EES61)", "type": "functional", "summary_of_the_method": "as §2"}, "Veillonella parvula": {"test_system": "Veillonella parvula", "assay": "In vitro activity against Veillonella parvula (ATCC 10790)", "type": "functional", "summary_of_the_method": "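Anaerobic MICs measured by agar dilution on Wilkins-Chalgren agar.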"}, "Mus musculus [24]": {"test_system": "Mus musculus", "assay": "In vivo activity against Staphylococcus aureus NCTC 10649, administered po( each compound tested at 3 doses with 10 animals)", "type": "functional", "summary_of_the_method": "as §3"}, "Peptostreptococcus sp.": {"test_system": "Peptostreptococcus sp.", "assay": "In vitro activity against Peptostreptococcus sp.(TB-11)", "type": "functional, peptostreptococcus s", "summary_of_the_method": "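MIC for anaerobic bacteria, measured on Wilkins-Chalgren agar.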"}, "[25]": {"test_system": "Prevotella melaninogenica", "assay": "In vitro activity against Bacteroides melaninogenicus (ATCC 25845).", "type": "functional", "summary_of_the_method": "as §1"}, "[26]": {"test_system": "Bacteroides thetaiotaomicron", "assay": "In vitro activity against Bacteroides thetaiotaomicron (ATCC 29742)", "type": "functional", "summary_of_the_method": "as §1"}, "[27]": {"assay": "Solubility in aqueous media 0.15 N sulfate, pH 5.4", "type": "physicochemical", "conditions": "read-out: S"}, "Burkholderia cepacia": {"test_system": "Burkholderia cepacia", "assay": "In vitro activity against Pseudomonas cepacia (296I)", "type": "functional", "summary_of_the_method": "as §2"}}}
{"smiles": "Cl.N[C@H]1CCN(c2nc3c(cc2F)c(=O)c(C(=O)O)cn3-c2ccc(F)cc2F)C1", "values": [{"measurement": "MIC", "setting": "Fusobacterium nucleatum", "value": 0.25, "unit": "µg/mL"}, {"measurement": "MIC", "setting": "Klebsiella pneumoniae", "value": 0.01, "unit": "µg/mL"}, {"measurement": "MIC", "setting": "Micrococcus luteus [1]", "value": 0.78, "unit": "µg/mL"}, {"measurement": "MIC", "setting": "Micrococcus luteus [2]", "value": 0.78, "unit": "µg/mL"}, {"measurement": "ED50", "setting": "Mus musculus [3]", "value": 0.8, "unit": "mg/kg"}, {"measurement": "ED50", "setting": "Mus musculus [4]", "value": 0.2, "unit": "mg/kg"}, {"measurement": "ED50", "setting": "Mus musculus [5]", "value": 11.5, "unit": "mg/kg"}, {"measurement": "ED50", "setting": "Mus musculus [6]", "value": 19.1, "unit": "mg/kg"}, {"measurement": "ED50", "setting": "Mus musculus [7]", "value": 0.4, "unit": "mg/kg"}, {"measurement": "MIC", "setting": "Parvimonas micra", "value": 0.06, "unit": "µg/mL"}, {"measurement": "MIC", "setting": "[8]", "value": 0.12, "unit": "µg/mL"}, {"measurement": "MIC", "setting": "[9]", "value": 0.12, "unit": "µg/mL"}, {"measurement": "MIC", "setting": "Finegoldia magna", "value": 0.06, "unit": "µg/mL"}, {"measurement": "MIC", "setting": "Providencia stuartii", "value": 1.56, "unit": "µg/mL"}, {"measurement": "MIC", "setting": "Cutibacterium acnes", "value": 2, "unit": "µg/mL"}, {"measurement": "MIC", "setting": "Pseudomonas aeruginosa [10]", "value": 0.1, "unit": "µg/mL"}, {"measurement": "MIC", "setting": "Pseudomonas aeruginosa [11]", "value": 0.05, "unit": "µg/mL"}, {"measurement": "MIC", "setting": "Pseudomonas aeruginosa [12]", "value": 0.1, "unit": "µg/mL"}, {"measurement": "MIC", "setting": "Staphylococcus aureus [13]", "value": 0.1, "unit": "µg/mL"}, {"measurement": "MIC", "setting": "Staphylococcus aureus [14]", "value": 0.05, "unit": "µg/mL"}, {"measurement": "MIC", "setting": "Staphylococcus aureus [15]", "value": 0.02, "unit": "µg/mL"}, {"measurement": "MIC", "setting": "Staphylococcus aureus [16]", "value": 0.05, "unit": "µg/mL"}, {"measurement": "MIC", "setting": "Staphylococcus aureus [17]", "value": 0.05, "unit": "µg/mL"}, {"measurement": "MIC", "setting": "Staphylococcus aureus [18]", "value": 0.05, "unit": "µg/mL"}, {"measurement": "MIC", "setting": "[19]", "value": 0.05, "unit": "µg/mL"}, {"measurement": "MIC", "setting": "Streptococcus agalactiae", "value": 0.2, "unit": "µg/mL"}, {"measurement": "MIC", "setting": "Staphylococcus aureus [20]", "value": 0.05, "unit": "µg/mL"}, {"measurement": "MIC", "setting": "Streptococcus equinus", "value": 0.2, "unit": "µg/mL"}, {"measurement": "MIC", "setting": "Streptococcus pyogenes [21]", "value": 0.1, "unit": "µg/mL"}, {"measurement": "MIC", "setting": "Streptococcus pyogenes [22]", "value": 0.1, "unit": "µg/mL"}, {"measurement": "MIC", "setting": "Streptococcus pyogenes [23]", "value": 0.1, "unit": "µg/mL"}, {"measurement": "MIC", "setting": "Veillonella parvula", "value": 0.25, "unit": "µg/mL"}, {"measurement": "ED50", "setting": "Mus musculus [24]", "value": 0.8, "unit": "mg/kg"}, {"measurement": "MIC", "setting": "Peptostreptococcus sp.", "value": 0.25, "unit": "µg/mL"}, {"measurement": "MIC", "setting": "[25]", "value": 0.5, "unit": "µg/mL"}, {"measurement": "MIC", "setting": "[26]", "value": 0.5, "unit": "µg/mL"}, {"measurement": "solubility", "setting": "[27]", "value": 8.7, "unit": "µg/mL"}, {"measurement": "MIC", "setting": "Burkholderia cepacia", "value": 3.1, "unit": "µg/mL"}]}
